Assay results reported in ChEMBL document CHEMBL4033788, “Novel Ligustrazine-Based Analogs of Piperlongumine Potently Suppress Proliferation and Metastasis of Colorectal Cancer Cells in Vitro and in Vivo” (J Med Chem, 2018).
Converted amounts (≈) assume the structure as drawn. The source made the active and inactive calls. No cut-off for these calls is given here.

Experiments:
Mus musculus [1] = assay: Toxicity in BALB/c nude mouse xenografted with human HCT116 cells assessed as mortality at 4 mg/kg, ip administered thrice a week for 6 consecutive weeks; type: organism-based; conditions: in vivo
Procedure, shortened: (§1)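 Lung metastasis model: HCT-116 cells in serum-free medium injected into tail vein of BALB/c nude mice, then randomized and given vehicle or compound ip (1, 2 or 4 mg/kg) three times a week. Body weight recorded weekly, survival monitored (n = 6); mice sacrificed after 40 days and lungs examined by H&E histology.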

HCT-116 [2] = assay: Inhibition of TGF-beta1-induced increase in expression levels of twist protein in human HCT116 cells at 50 nM after 48 hrs by Western blot analysis; type: functional, cell-based
Procedure, shortened: (§2)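 HCT-116 cells (1 × 10^6/well, plated overnight) were exposed to TGF-β1 (10 ng/mL) for 48 h, with or without test compound; vehicle was 0.1% DMSO. Lysates (20 μg/lane) were run on 7.5% SDS-PAGE and blotted to PVDF, with primary antibody overnight at 4 °C and HRP/ECL detection. Band densities were normalised to β-actin across three independent experiments.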

[3] = molecular target: T1, Catenin beta-1 (Homo sapiens) (UniProt P35222); assay: Inhibition of TGF-beta1-regulated increase in nuclear beta-catenin in human HCT116 cells at 50 nM after 48 hrs by Western blot analysis; type: cell-based
T1 sequence (whole entry): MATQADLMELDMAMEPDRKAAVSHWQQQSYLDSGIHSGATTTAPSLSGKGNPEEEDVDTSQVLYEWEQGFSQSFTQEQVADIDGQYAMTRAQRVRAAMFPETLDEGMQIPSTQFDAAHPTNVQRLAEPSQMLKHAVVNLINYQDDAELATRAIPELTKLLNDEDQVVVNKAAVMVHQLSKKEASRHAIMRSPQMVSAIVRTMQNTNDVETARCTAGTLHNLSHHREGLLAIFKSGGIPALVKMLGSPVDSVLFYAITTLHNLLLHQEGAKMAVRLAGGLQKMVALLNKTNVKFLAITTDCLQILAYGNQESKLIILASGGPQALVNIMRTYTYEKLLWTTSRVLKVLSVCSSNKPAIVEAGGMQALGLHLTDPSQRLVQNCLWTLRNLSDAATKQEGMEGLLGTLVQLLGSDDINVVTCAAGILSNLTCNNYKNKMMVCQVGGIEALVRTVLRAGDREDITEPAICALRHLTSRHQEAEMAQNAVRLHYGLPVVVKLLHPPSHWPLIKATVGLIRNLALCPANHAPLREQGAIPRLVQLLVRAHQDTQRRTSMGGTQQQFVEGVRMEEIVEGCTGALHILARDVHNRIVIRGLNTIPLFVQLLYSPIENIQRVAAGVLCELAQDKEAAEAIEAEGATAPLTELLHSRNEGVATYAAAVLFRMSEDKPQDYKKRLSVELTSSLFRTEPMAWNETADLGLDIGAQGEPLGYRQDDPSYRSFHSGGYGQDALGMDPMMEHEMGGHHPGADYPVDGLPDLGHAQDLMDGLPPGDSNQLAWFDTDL
Procedure, shortened: (§3)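 Cytoplasmic and nuclear β-catenin were measured by Western blot in HCT-116 cells given TGF-β1 (10 ng/mL) for 48 h, with or without compound, against 0.1% DMSO vehicle. Lysates (20 μg/lane) were run on 7.5% gels and transferred to PVDF, with Lamin A among the antibodies used. Blots were read by ECL and densitometry, n = 3 independent experiments.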

HCT-116 [4] = assay: Antitumor activity against human HCT116 cells xenografted in BALB/c nude mouse assessed as reduction in tumor volume at 2.5 to 5 mg/kg, ip administered daily for 21 consecutive days; type: functional, organism-based
Procedure, shortened: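 Male BALB/c nude mice, 3–5 weeks old, inoculated subcutaneously with 1 × 10^7 HCT-116 cells. At about 75 mm³ tumor volume, randomized (n = 8/group) and dosed intraperitoneally daily. Volume by caliper as d² × D/2. At the end, tumors excised and weighed; inhibition = (Wcontrol − Wtreated)/Wcontrol × 100%.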

HCT-116 [5] = assay: Inhibition of IL-1beta-mediated adhesion of human rhodamine 123-labeled HCT116 cells to HUVEC after 1 hr by fluoresence assay; type: functional, cell-based
Procedure, shortened: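 HUVEC monolayers pretreated with or without IL-1β (1 ng/mL) for 4 h, then washed. Rhodamine 123-labeled HCT-116 cells added with vehicle or test agent (2, 10, 50 nM) at 37 °C for 1 h. Non-adherent cells washed off; percent adhered cells determined by fluorescence microscopy. Three separate experiments.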

[6] = molecular target: Glycogen synthase kinase-3 beta (Homo sapiens) (UniProt P49841); assay: Inhibition of TGF-beta1-induced GSK-3beta phosphorylation in human HCT116 cells after 48 hrs by Western blot analysis; type: cell-based
Procedure, shortened: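 HCT-116 cells treated with or without TGF-β1 (10 ng/mL) for 48 h, with or without test agent. Lysates (20 μg/lane) run on 7.5% SDS-PAGE and transferred to PVDF. Probed for p-Akt (Ser473), Akt, p-GSK-3β (S9), GSK-3β, E-cadherin, MMP-9 and β-actin, detected by ECL. Densitometry relative to β-actin or total protein. Three independent experiments.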

Mus musculus [7] = assay: Cardiotoxicity in BALB/c nude mouse xenografted with human HCT116 cells at 2.5 to 5 mg/kg, ip administered for 21 consecutive days; type: toxicity, organism-based; conditions: in vivo
Procedure, shortened: (§4)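 Male BALB/c nude mice (3−5 weeks) inoculated sc with 1 × 10^7 HCT-116 cells; at tumour volume about 75 mm3 randomized (n = 8 per group) and dosed ip daily at 2.5 or 5 mg/kg for 21 consecutive days. Body weights monitored; liver, kidney, lung and heart inspected for size and morphology at sacrifice.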

Mus musculus [8] = assay: Toxicity in BALB/c nude mouse xenografted with human HCT116 cells assessed as abnormality in lung at 2.5 to 5 mg/kg, ip administered for 21 consecutive days; type: organism-based; conditions: in vivo; procedure, shortened: as §4
[9] = Acute toxicity in ICR mouse assessed as survival rate at 400 mg/kg, ip administered for 14 days relative to control; type: organism-based; conditions: in vivo
HCT-116 [10] = assay: Inhibition of TGF-beta1-induced increase in expression levels of twist protein in human HCT116 cells after 48 hrs by Western blot analysis; type: functional, cell-based; procedure, shortened: as §2
A549 = assay: Antiproliferative activity against human A549 cells after 72 hrs by MTT assay; type: functional, cell-based; conditions: A549, 72 h
[11] = Aqueous solubility of compound by HPLC analysis; type: physicochemical; conditions: water
Procedure, shortened: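 Compound shaken in pure water or 50 mM phosphate buffer pH 7.4 at 20 °C, then centrifuged. Supernatant assayed by C18 HPLC (acetonitrile–water 60/40, 1.0 mL/min, 254 nm). Triplicate.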

Mus musculus [12] = assay: Toxicity in BALB/c nude mouse assessed as reduction in body weight at 2.5 to 5 mg/kg, ip administered for 21 consecutive days; type: organism-based; conditions: in vivo; procedure, shortened: as §4
Mus musculus [13] = assay: Toxicity in BALB/c nude mouse xenografted with human HCT116 cells assessed as mortality at 2 to 4 mg/kg, ip administered thrice a week for 6 consecutive weeks; type: organism-based; conditions: in vivo; procedure, shortened: as §1
[14] = molecular target: T1, Catenin beta-1 (Homo sapiens); assay: Inhibition of TGF-beta1-regulated increase in nuclear beta-catenin in human HCT116 cells at 2 to 50 nM after 48 hrs by Western blot analysis; type: cell-based; procedure, shortened: as §3
Mus musculus [15] = assay: Acute toxicity in ICR mouse assessed as mortality at 50 mg/kg, ip administered for 14 days; type: organism-based; conditions: in vivo, 336 h

Glycogen synthase kinase-3 beta (Homo sapiens), sequence (P49841 whole entry, looked up): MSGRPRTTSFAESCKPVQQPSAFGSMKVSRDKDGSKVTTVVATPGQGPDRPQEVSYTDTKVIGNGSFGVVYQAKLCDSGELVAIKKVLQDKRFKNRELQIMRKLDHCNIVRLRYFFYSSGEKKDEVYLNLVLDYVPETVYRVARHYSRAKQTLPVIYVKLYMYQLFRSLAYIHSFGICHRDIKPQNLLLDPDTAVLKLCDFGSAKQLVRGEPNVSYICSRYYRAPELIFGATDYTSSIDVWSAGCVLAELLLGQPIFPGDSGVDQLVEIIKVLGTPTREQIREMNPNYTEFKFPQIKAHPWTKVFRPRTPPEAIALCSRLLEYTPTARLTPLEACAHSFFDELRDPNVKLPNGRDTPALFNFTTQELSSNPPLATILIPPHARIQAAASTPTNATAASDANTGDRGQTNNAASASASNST

COc1cc(/C=C/C(=O)N2CCC=CC2=O)cc(OC)c1OC [PIPLARTINE]
Activity (Mus musculus [1]): Non-Toxic
inhibition (HCT-116 [2]): Active
inhibition [3]: Active

Cc1nc(C)c(/C=C/C(=O)N2CCC=C(Cl)C2=O)nc1C
Activity (HCT-116 [4]): Active
inhibition (HCT-116 [5]): Dose-dependent effect
inhibition [6]: Dose-dependent effect
Activity (Mus musculus [7]): Non-Toxic
Activity (Mus musculus [8]): Non-Toxic
survival at 336 h [9]: 0%
inhibition (HCT-116 [10]): Dose-dependent effect
IC50 (A549): 2210 nM
solubility [11]: 22.8 µg/mL (≈ 74.7 µM)
Activity (Mus musculus [12]): Non-Toxic
Activity (Mus musculus [13]): Non-Toxic
inhibition [14]: Active
Activity (Mus musculus [15]): Non-Toxic
